Source: ChEMBL document CHEMBL5030505, “Assessment of NR4A Ligands That Directly Bind and Modulate the Orphan Nuclear Receptor Nurr1” (J Med Chem, 2020)

Key:
Format in all cases: cell-based
[1] = target: Nuclear receptor subfamily 4 group A member 2 (Homo sapiens) (UniProt P43354); assay: Modulation of full length human Nurr1 expressed in HEK293T cells co-transfected with RXRalpha and luciferase reporter plasmid harboring NBRE response element assessed as increase in luciferase activity incubated for 18 hrs by luciferase reporter-gene assay; conditions: filed as modulator
Outline: (§1)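 Full-length Nurr1 plasmid, alone (2 μg) or 1 μg plus full-length RXRα (1 μg), cotransfected with 3xNBRE- or 3xNurRE-luciferase reporter (6 μg) using Lipofectamine 2000, 18 h. Cells replated at 10,000/well for 4 h. Four ligand concentrations, or vehicle (water, ethanol or DMSO), added in quadruplicate for 18 h. Luciferase read. Fold change vs vehicle, mean ± s.e.m., one-way ANOVA vs vehicle.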

[2] = target: Nuclear receptor subfamily 4immunitygroup A member 1 (Homo sapiens) (UniProt P22736); assay: Modulation of full length human Nur77 expressed in PC12 cells co-transfected with luciferase reporter plasmid harboring NBRE response element assessed as increase in luciferase activity incubated for 18 by luciferase reporter gene assay; conditions: PC-12, filed as modulator, time 18.0 hrs
Outline: (§2)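 Cells seeded at 1.5 million per 10-cm dish. Next day they were transfected (Lipofectamine 2000) with full-length Nur77 or NOR-1 expression plasmid, either alone (2 μg) or 1 μg plus full-length RXRα (1 μg), and 3xNBRE- or 3xNurRE-luciferase reporter (6 μg), 18 h. Cells replated at 10,000/well, 4 h, then ligand dose response added in quadruplicate for 18 h. Luciferase luminescence read.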

[3] = target: Nuclear receptor subfamily 4 group A member 3 (Homo sapiens) (UniProt Q92570); assay: Modulation of full length human NOR1 expressed in PC12 cells co-transfected with luciferase reporter plasmid harboring NurRE response element assessed as increase in luciferase activity incubated for 18 by luciferase reporter gene assay; conditions: PC-12, filed as modulator, time 18.0 hrs
Outline: (§3)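 Full-length NOR-1 plasmid was transfected via Lipofectamine 2000, either alone (2 μg) or at 1 μg with full-length RXRα (1 μg). It was paired with a 3xNBRE or 3xNurRE luciferase reporter (6 μg), 8 μg total DNA, for 18 h. Cells were replated at 10,000/well for 4 h, then given a full ligand dose response or vehicle in quadruplicate for 18 h. Luciferase was read; no EC50/IC50 was fitted.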

[4] = target: Nuclear receptor subfamily 4 group A member 2 (Homo sapiens) (UniProt P43354); assay: Modulation of full length human Nurr1 expressed in SKNBE(2) cells co-transfected with luciferase reporter plasmid harboring NurRE response element assessed as increase in luciferase activity incubated for 18 hrs by luciferase reporter-gene assay; conditions: SKNBE2, filed as modulator
Outline: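 Transfection of SK-N-BE(2)-C cells (1:1 EMEM/F12, 10% FBS, 37°C, 5% CO2) used full-length Nurr1 alone (2 μg, no RXRα) with 3xNBRE- or 3xNurRE-luciferase reporter (6 μg) for 18 h. Cells were replated at 10,000/well for 4 h, then exposed to ligand or vehicle in quadruplicate for 18 h. Luminescence was expressed as fold over vehicle, as mean ± s.e.m. (n=4) from 2 independent experiments, one-way ANOVA against vehicle.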

[5] = target: Nuclear receptor subfamily 4 group A member 3 (Homo sapiens) (UniProt Q92570); assay: Modulation of full length human NOR1 expressed in PC12 cells co-transfected with RXRalpha and luciferase reporter plasmid harboring NurRE response element assessed as increase in luciferase activity incubated for 18 by luciferase reporter gene assay; conditions: PC-12, filed as modulator, time 18.0 hrs; outline: as §3
[6] = target: Nuclear receptor subfamily 4immunitygroup A member 1 (Homo sapiens) (UniProt P22736); assay: Modulation of full length human Nur77 expressed in SK-N-BE(2) cells co-transfected with RXRalpha and luciferase reporter plasmid harboring NBRE response element assessed as increase in luciferase activity incubated for 18 by luciferase reporter gene assay; conditions: SKNBE2, filed as modulator, time 18.0 hrs; outline: as §2
[7] = target: Nuclear receptor subfamily 4immunitygroup A member 1 (Homo sapiens) (UniProt P22736); assay: Modulation of full length human Nur77 expressed in HEK293 cells co-transfected with RXRalpha and luciferase reporter plasmid harboring NBRE response element assessed as increase in luciferase activity incubated for 18 hrs by luciferase reporter gene assay; conditions: filed as modulator; outline: as §2
[8] = target: Nuclear receptor subfamily 4 group A member 3 (Homo sapiens) (UniProt Q92570); assay: Modulation of full length human NOR1 expressed in HEK293 cells co-transfected with luciferase reporter plasmid harboring NurRE response element assessed as increase in luciferase activity incubated for 18 hrs by luciferase reporter gene assay; conditions: filed as modulator; outline: as §3
[9] = target: Nuclear receptor subfamily 4 group A member 3 (Homo sapiens) (UniProt Q92570); assay: Modulation of full length human NOR1 expressed in HEK293T cells co-transfected with RXRalpha luciferase reporter plasmid harboring NurRE response element assessed as increase in luciferase activity incubated for 18 hrs by luciferase reporter gene assay; conditions: filed as modulator; outline: as §3
[10] = target: Nuclear receptor subfamily 4 group A member 2 (Homo sapiens) (UniProt P43354); assay: Modulation of full length human Nurr1 expressed in HEK293T cells co-transfected with RXRalpha and luciferase reporter plasmid harboring NurRE response element assessed as increase in luciferase activity incubated for 18 hrs by luciferase reporter-gene assay; conditions: filed as modulator; outline: as §1
[11] = target: Nuclear receptor subfamily 4immunitygroup A member 1 (Homo sapiens) (UniProt P22736); assay: Modulation of full length human Nur77 expressed in PC12 cells co-transfected with luciferase reporter plasmid harboring NurRE response element assessed as increase in luciferase activity incubated for 18 by luciferase reporter gene assay; conditions: PC-12, filed as modulator, time 18.0 hrs; outline: as §2
[12] = target: Nuclear receptor subfamily 4 group A member 2 (Homo sapiens) (UniProt P43354); assay: Modulation of full length human Nurr1 expressed in PC12 cells co-transfected with RXRalpha and luciferase reporter plasmid harboring NurRE response element assessed as increase in luciferase activity incubated for 18 hrs by luciferase reporter-gene assay; conditions: PC-12, filed as modulator
Outline: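 PC12 cells were grown at 37°C and 5% CO2 in […] medium with 15% horse serum and 2.5% FBS. They were transfected with full-length Nurr1 (1 μg) plus full-length RXRα (1 μg) and 3xNBRE- or 3xNurRE-luciferase reporter (6 μg) for 18 h, then replated at 10,000 cells/well for 4 h. Ligand or vehicle (water, ethanol or DMSO) was added in quadruplicate for 18 h. Luminescence was read as fold change over vehicle. Results are mean ± s.e.m., n=4, from 2 independent experiments, analysed by one-way ANOVA against vehicle.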

[13] = target: Nuclear receptor subfamily 4immunitygroup A member 1 (Homo sapiens) (UniProt P22736); assay: Modulation of full length human Nur77 expressed in SK-N-BE(2) cells co-transfected with luciferase reporter plasmid harboring NurRE response element assessed as increase in luciferase activity incubated for 18 by luciferase reporter gene assay; conditions: SKNBE2, filed as modulator, time 18.0 hrs; outline: as §2
[14] = target: Nuclear receptor subfamily 4 group A member 2 (Homo sapiens) (UniProt P43354); assay: Modulation of full length human Nurr1 expressed in HEK293T cells co-transfected with luciferase reporter plasmid harboring NBRE response element assessed as increase in luciferase activity incubated for 18 hrs by luciferase reporter-gene assay; conditions: filed as modulator; outline: as §1
[15] = target: Nuclear receptor subfamily 4 group A member 2 (Homo sapiens) (UniProt P43354); assay: Modulation of full length human Nurr1 expressed in SKNBE(2) cells co-transfected with RXRalpha and luciferase reporter plasmid harboring NurRE response element assessed as increase in luciferase activity incubated for 18 hrs by luciferase reporter-gene assay; conditions: SKNBE2, filed as modulator
Outline: (§4)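 SK-N-BE(2)-C cells were kept in 1:1 EMEM/F12 with 10% FBS at 37°C and 5% CO2. They were cotransfected with full-length Nurr1 (1 μg), full-length RXRα (1 μg) and 3xNBRE- or 3xNurRE-luc reporter (6 μg) for 18 h, replated at 10,000 cells/well for 4 h, and then treated with ligand or vehicle in quadruplicate for 18 h. The readout was luciferase luminescence as fold over vehicle, reported as mean ± s.e.m. (n=4) from 2 independent experiments, one-way ANOVA.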

[16] = target: Nuclear receptor subfamily 4immunitygroup A member 1 (Homo sapiens) (UniProt P22736); assay: Modulation of full length human Nur77 expressed in SK-N-BE(2) cells co-transfected with RXRalpha and luciferase reporter plasmid harboring NurRE response element assessed as increase in luciferase activity incubated for 18 by luciferase reporter gene assay; conditions: SKNBE2, filed as modulator, time 18.0 hrs; outline: as §2
[17] = target: Nuclear receptor subfamily 4 group A member 2 (Homo sapiens) (UniProt P43354); assay: Modulation of full length human Nurr1 expressed in SKNBE(2) cells co-transfected with RXRalpha and luciferase reporter plasmid harboring NBRE response element assessed as increase in luciferase activity incubated for 18 hrs by luciferase reporter-gene assay; conditions: SKNBE2, filed as modulator; outline: as §4

Measured: Activity

Chain of Nuclear receptor subfamily 4 group A member 3 (Homo sapiens) (Q92570 whole entry): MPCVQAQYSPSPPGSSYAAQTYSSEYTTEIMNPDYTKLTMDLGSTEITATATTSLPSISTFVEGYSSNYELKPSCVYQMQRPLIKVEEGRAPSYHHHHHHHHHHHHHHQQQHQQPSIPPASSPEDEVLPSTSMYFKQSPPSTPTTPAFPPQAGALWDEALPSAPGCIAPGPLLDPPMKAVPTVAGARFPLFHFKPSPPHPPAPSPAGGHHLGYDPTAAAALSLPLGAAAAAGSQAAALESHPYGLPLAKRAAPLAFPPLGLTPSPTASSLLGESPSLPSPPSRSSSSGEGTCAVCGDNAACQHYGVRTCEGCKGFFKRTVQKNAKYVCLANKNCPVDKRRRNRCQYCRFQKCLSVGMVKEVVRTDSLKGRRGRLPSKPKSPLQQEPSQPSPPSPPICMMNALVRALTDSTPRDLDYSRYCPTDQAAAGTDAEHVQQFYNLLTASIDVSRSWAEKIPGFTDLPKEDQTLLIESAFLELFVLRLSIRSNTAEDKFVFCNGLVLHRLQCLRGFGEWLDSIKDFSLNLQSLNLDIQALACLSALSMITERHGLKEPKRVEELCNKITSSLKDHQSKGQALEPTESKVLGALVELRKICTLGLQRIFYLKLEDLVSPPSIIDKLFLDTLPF
Chain of Nuclear receptor subfamily 4 group A member 2 (Homo sapiens) (P43354 whole entry): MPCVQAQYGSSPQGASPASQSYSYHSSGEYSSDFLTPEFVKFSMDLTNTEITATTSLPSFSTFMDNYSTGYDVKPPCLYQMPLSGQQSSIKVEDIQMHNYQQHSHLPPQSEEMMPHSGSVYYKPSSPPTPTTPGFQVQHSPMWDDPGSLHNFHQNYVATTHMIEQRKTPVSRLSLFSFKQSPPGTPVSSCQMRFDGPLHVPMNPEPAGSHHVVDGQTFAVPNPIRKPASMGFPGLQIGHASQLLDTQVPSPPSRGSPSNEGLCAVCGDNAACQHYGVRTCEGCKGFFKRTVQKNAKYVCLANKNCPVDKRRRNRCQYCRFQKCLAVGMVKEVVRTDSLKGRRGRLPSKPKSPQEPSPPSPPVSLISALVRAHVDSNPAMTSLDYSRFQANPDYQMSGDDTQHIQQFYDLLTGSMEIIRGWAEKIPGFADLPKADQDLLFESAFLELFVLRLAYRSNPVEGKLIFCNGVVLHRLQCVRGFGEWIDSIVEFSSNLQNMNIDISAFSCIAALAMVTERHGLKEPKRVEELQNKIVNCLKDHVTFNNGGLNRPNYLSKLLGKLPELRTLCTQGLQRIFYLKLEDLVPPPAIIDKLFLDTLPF
Chain of Nuclear receptor subfamily 4immunitygroup A member 1 (Homo sapiens) (P22736 whole entry): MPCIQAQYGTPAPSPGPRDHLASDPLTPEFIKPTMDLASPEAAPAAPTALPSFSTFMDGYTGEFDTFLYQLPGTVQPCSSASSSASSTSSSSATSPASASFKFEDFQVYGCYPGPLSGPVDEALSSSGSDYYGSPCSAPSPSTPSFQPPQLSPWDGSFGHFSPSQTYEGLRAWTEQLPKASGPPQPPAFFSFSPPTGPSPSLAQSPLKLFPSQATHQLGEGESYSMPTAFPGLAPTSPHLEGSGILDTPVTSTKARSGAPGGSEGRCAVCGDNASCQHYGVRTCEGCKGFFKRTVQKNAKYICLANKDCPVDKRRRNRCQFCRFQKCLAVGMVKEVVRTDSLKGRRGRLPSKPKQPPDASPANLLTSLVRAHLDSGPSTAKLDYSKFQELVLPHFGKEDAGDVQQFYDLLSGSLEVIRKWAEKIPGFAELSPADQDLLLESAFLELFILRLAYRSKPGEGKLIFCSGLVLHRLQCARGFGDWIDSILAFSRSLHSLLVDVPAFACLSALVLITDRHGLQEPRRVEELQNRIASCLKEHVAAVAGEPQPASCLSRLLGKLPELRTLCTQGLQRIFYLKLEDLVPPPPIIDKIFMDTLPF

CCN(CC)Cc1cc(Nc2ccnc3cc(Cl)ccc23)ccc1O [AMODIAQUINE]
active: [1] Dose-Dependent Effect | [2] Dose-Dependent Effect | [3] Dose-Dependent Effect | [4] Dose-Dependent Effect | [5] Dose-Dependent Effect | [6] Dose-Dependent Effect | [7] Dose-Dependent Effect | [8] Dose-Dependent Effect | [9] Dose-Dependent Effect | [10] Dose-Dependent Effect | [11] Dose-Dependent Effect | [12] Dose-Dependent Effect | [13] Dose-Dependent Effect | [14] Dose-Dependent Effect | [15] Dose-Dependent Effect | [16] Dose-Dependent Effect | [17] Dose-Dependent Effect

CCN(CC)CCCC(C)Nc1ccnc2cc(Cl)ccc12 (stereo unspecified) [CHLOROQUINE]
active: [1] Dose-Dependent Effect | [2] Dose-Dependent Effect | [3] Dose-Dependent Effect | [4] Dose-Dependent Effect | [5] Dose-Dependent Effect | [6] Dose-Dependent Effect | [7] Dose-Dependent Effect | [8] Dose-Dependent Effect | [9] Dose-Dependent Effect | [10] Dose-Dependent Effect | [11] Dose-Dependent Effect | [12] Dose-Dependent Effect | [13] Dose-Dependent Effect | [14] Dose-Dependent Effect | [15] Dose-Dependent Effect | [16] Dose-Dependent Effect | [17] Dose-Dependent Effect

CCCCCCCC(=O)c1c(O)cc(O)cc1CC(=O)OCC [CYTOSPORONE B]
active: [1] Dose-Dependent Effect | [2] Dose-Dependent Effect | [3] Dose-Dependent Effect | [4] Dose-Dependent Effect | [5] Dose-Dependent Effect | [6] Dose-Dependent Effect | [7] Dose-Dependent Effect | [8] Dose-Dependent Effect | [9] Dose-Dependent Effect | [10] Dose-Dependent Effect | [11] Dose-Dependent Effect | [12] Dose-Dependent Effect | [13] Dose-Dependent Effect | [14] Dose-Dependent Effect | [15] Dose-Dependent Effect | [16] Dose-Dependent Effect | [17] Dose-Dependent Effect
